Assay results: article PMC6263940 (Nature chemical biology, 2018)

Columns and labels:
[1] = biological target: T1, mouse brain serine hydrolases (Mus musculus, UniProt Q9QXM0); type: biochemical; settings: MS-ABPP, mouse brain membrane proteome, 1 μM
T1 sequence (Q9QXM0 1-425): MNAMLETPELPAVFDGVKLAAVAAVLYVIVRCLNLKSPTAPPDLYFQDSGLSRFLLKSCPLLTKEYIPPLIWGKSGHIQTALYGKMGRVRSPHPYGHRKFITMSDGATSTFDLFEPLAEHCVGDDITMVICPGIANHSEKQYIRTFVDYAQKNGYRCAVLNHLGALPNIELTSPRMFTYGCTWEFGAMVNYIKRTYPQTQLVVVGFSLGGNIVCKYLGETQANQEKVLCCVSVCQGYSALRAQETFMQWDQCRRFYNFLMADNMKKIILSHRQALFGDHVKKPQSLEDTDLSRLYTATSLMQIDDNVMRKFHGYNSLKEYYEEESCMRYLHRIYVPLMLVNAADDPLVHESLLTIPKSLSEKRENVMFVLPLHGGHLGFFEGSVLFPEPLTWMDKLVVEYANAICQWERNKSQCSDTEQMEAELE

[2] = tested on: mouse brain serine hydrolases; type: biochemical; settings: gel-based ABPP 0.1 or 2 μM; MS-based ABPP 1 μM
[3] = biological target: T2, ABHD12 (Homo sapiens, UniProt Q8N2K0); assay: In situ treatment of THP-1 cells, competitive gel-based ABPP with JJH350 probe; type: cell-based; settings: 1 μM, 4 h in situ
T2 sequence (Q8N2K0 1-398): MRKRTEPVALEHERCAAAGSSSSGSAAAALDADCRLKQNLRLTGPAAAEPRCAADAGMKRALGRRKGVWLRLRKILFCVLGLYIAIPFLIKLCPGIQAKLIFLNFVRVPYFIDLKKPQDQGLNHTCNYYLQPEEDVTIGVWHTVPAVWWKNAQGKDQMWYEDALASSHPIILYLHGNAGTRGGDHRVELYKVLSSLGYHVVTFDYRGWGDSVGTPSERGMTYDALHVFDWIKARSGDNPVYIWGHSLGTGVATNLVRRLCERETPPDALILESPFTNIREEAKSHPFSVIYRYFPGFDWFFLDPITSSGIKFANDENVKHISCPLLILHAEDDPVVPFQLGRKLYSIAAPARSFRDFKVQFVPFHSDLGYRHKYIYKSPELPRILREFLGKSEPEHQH
Summary of the method: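 Whole THP-1 cells exposed to test compound or DMSO for 4 h at 37 °C, 5% CO₂, then washed twice with ice-cold DPBS. Proteome (1 mg/mL) labelled with JJH350 (2 μM final, 45 min, 37 °C), clicked by CuAAC and resolved on gel. ABHD12 band intensity is expressed relative to the control-treated sample, set to 100%.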

[4] = biological target: T3, ABHD2 (Mus musculus, UniProt Q9QXM0); assay: Quantitative MS-ABPP of brain membrane proteome from treated mice: ABHD2; type: in vivo; settings: 30 mg/kg, i.p., 4 h
T3 sequence (Q9QXM0 1-425): T1 sequence (Q9QXM0 1-425)
Summary of the method: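 Mice dosed i.p. with test compound (30 mg/kg) or vehicle and killed after 4 h (isoflurane, then cervical dislocation). Brain membrane serine hydrolase activities quantified by MS-based ABPP. Each protein's value is the mean of median peptide ratios (treated vs vehicle) ± SEM, from n = 4 or 3 independent samples per compound.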

[5] = tested on: C57BL/6 mice; assay: Targeted LC-MS of brain lipid content of treated mice; type: in vivo, mouse
Summary of the method: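 Mice received test compound or vehicle i.p. (single doses, 24 h; or 30 mg/kg time course), orally (24 h), or 30 mg/kg daily p.o. for four weeks (8-month-old mice). Brains harvested after isoflurane and cervical dislocation; lipids measured by targeted LC-MS. ABHD12(+/+) and (−/−) brains serve as reference; chronic data given as mean ± SEM.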

[6] = tested on: mice; assay: Two-week daily dosing, overt signs of toxicity; type: in vivo, mouse; settings: adult mice, 30 mg/kg daily, p.o., two weeks

For `FC(F)(F)Oc1ccc(Oc2ccnc(N3CCC(NC(=S)Nc4cccnc4)CC3)c2Cl)c(Cl)c1` [DO264, N-3-pyridyl-N’-(1-[3-chloro-4-{2-chloro-4-(trifluoromethoxy)phenoxy}pyridine-2-yl]piperidin-4-yl)thiourea], the “inhibition of mouse ABHD2 in vitro” value [1] was “did not inhibit”, the “selectivity for ABHD12 over other mouse brain serine hydrolases” value [2] was “excellent selectivity” and the “ABHD12 activity in THP-1 cells by competitive gel-based ABPP (in words)” value [3] was “complete blockade”. The “reduction in ABHD2 activity in treated mice” value [4] was 40-50%, the “time post-dosing at which brain lyso-PS changes were maximal” value ([5]; 30 mg/kg, i.p., detectable by 4 h) was 24 h and the “brain 20:4 lyso-PI” value ([5]; 30 mg/kg, p.o., 24 h) was “increase”. For the same molecule, the “brain lyso-PS and 20:4 PS after chronic treatment” value ([5]; 8-month-old mice, 30 mg/kg daily, p.o., four weeks) was “Substantial elevations”, the “brain lyso-PS species and select 20:4 PS species” value ([5]; DO264 1-60 mg/kg, (S)-DO271 60 mg/kg, i.p., 24 h) was “dose-dependently increased” and the “brain 2-AG” value ([5]; brain tissue of treated mice) was “did not show changes”. For the same molecule, the “dose at which maximal lyso-PS and 20:4 PS elevations were observed” value ([5]; i.p., 24 h) was 30 mg/kg and the “overt signs of toxicity, such as weight loss or behavioral distress” value [6] was “neither compound produced overt signs of toxicity”.
